Where “and” joins values, the source holds several entries; their conditions need not be identical. Identical values can stand only once.
System: S. cerevisiae growth in glycerol medium, OD600, 48 h
Assay: S. cerevisiae growth inhibition on glycerol, dose response, glycerol medium, plate reader, dry powder, set 4 (AID 624012)
Summary of the method: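 Test system: Saccharomyces cerevisiae yeast whole cells, growth on glycerol; Buffer or medium: CSM medium with glycerol as carbon source; Dosing: test compounds delivered into wells by pin transfer; Timing: 48 h exposure, 30 °C; Signal: optical density at 600 nm (absorbance); Benchmarks: positive control Amphotericin B at 10 µM.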

**Q.** `CCOC(=O)N1C(=O)C2(CCCCC2)N(c2ccccc2)C1=S` was tested. Which AC50 did it give?
**A.** The AC50 was 0.0146 µM.

**Q.** `CCOC(=O)N1C(=O)C2(CCCCC2)N(c2ccc(C#N)cc2)C1=S` was tested. Which AC50 did it give?
**A.** Its AC50 is 0.00365 µM.

**Q.** `CCOC(=O)N1C(=O)C2(CCCCC2)N(c2ccc(Cl)cc2)C1=S` was tested. Which AC50 did it give?
**A.** The AC50 was 0.00577 µM.

**Q.** For `CC1/C=C/C=C\C=C\C=C\C=C\C=C\C=C\C(O[C@H]2OC(C)C(O)C(N)C2O)CC2OC(O)(CC(O)CC(O)C(O)CCC(O)CC(O)CC(=O)OC(C)C(C)C1O)CC(O)C2C(=O)O` (stereo partly drawn), which AC50 is on record?
**A.** Its AC50 is 0.274 µM.

**Q.** Which AC50 does the source give for `CCOC(=O)N1C(=O)C2(CCCCC2)N(c2cccc(C)c2)C1=S` here?
**A.** The AC50 was 0.0181 µM.

**Q.** For `C/C=C/[C@@H]1[C@H]2C[C@@H](C)CC[C@@H]2C(C)=C[C@H]1C(=O)c1c(O)c(-c2ccc(O)cc2)c[nH]c1=O`, which AC50 is on record?
**A.** Its AC50 is 0.0275 µM.

**Q.** How did the AC50 turn out when `CCOC(=O)N1C(=O)C2(CCCCC2)N(c2ccc(C)cc2)C1=S` was run?
**A.** Its AC50 is 0.0108 µM and 0.00697 µM.

**Q.** For `CCOC(=O)N1C(=O)C2(CCCCC2)N(c2ccc(F)cc2)C1=S`, which AC50 is on record?
**A.** Its AC50 is 0.00397 µM.

— PubChem BioAssay AID624012 (Broad Institute, 2012)
